Insulin prom act: TRM-6 insulin promoter activation. AID 1296. TRM-6 cells, insulin promoter eGFP reporter, imaging; plate-scaled: unstimulated 0, stimulated control 100. 130,000 compounds, 0.81% hits. activation, % at 2 µM;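 active = activation at 2 µM above a set limit, confirmed on inspection of the cell images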;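 also: share of cells whose green reporter signal exceeds an intensity cutoff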
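System – human fetal islet-derived TRM-6 cells with tamoxifen-inducible insulin promoter–eGFP reporter · Amount – 1,000 cells per well · Schedule – overnight tamoxifen, then two-day compound incubation at 37 °C · Detection – high-content imaging of fixed cells with Hoechst nuclear stain · Read-out – percent cells above green-intensity threshold, converted to percent activation versus plate controls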
An asterisk follows results filed as active; + = active, no number; [ ] = dose if it differs, or a comment. The entries come from a sample that favours hits as a whole.

SMILES	Insulin prom act
CC(=O)Oc1ccc(C(=O)Nc2cc(NC(=O)c3ccc(OC(C)=O)cc3)cc(C(=O)NC(C)(C)C)c2)cc1	3
N#CC1=C(N)SC(N)=C(C#N)C1c1ccoc1	32
O=C1CC(c2cc3c(cc2Br)OCO3)C2=C(CCCC2=O)N1 (configuration not stated)	6
COCCC(=O)N1CCCC(C(=O)c2ccc(Oc3ccccc3)cc2)C1 (configuration not stated)	542*
Fc1ccc(Cc2nnc(-c3cccs3)o2)cc1	-62
COc1ccc(NC(=S)NNC(=O)c2nnn(-c3ccccc3)c2C)cc1	3
O=C(Cc1ccccc1)N/N=C/c1ccc(-c2ccc([N+](=O)[O-])cc2)o1	0
COc1ccc(NC(=O)/C(Cl)=C(/Cl)S(=O)Cc2ccccc2Cl)cn1 (configuration not stated)	669*
Cc1ccc(N/C=C(/C#N)c2ccsc2)cc1C	7
N#Cc1c2c(c(-c3ccccc3Cl)[nH]c1=S)CCCC2	0
O=C(CCCn1c(=O)[nH]c2cc(Cl)ccc2c1=O)NCCCN1CCN(c2ccc(F)cc2)CC1	267*
CN(CC(=O)Nc1ccc(F)cc1)C(=O)COc1ccc(C(=O)c2ccccc2)cc1	0
COc1ccc2c(C(=O)CN3CCN(c4ccccc4)CC3)c[nH]c2c1	94*
COc1cccc(C(=O)NN/C(C)=C/C(=O)C(F)(F)C(F)(F)C(F)(F)F)c1	0
O=C1C2C3C=CC(CC3)C2C(=O)N1c1ccc2c(c1)OCO2 (configuration not stated)	107
CC(=O)OCC1OC(OC(C)=O)C(NC(=O)c2cccnc2)C(OC(C)=O)C1OC(C)=O (configuration not stated)	-100
CCOC(=O)c1cc(NC(=O)Nc2ccccn2)c(C)nc1C	6
COC(=O)CCN(C(=O)c1ccc(C)c([N+](=O)[O-])c1)c1ccccn1	+
Cc1cccc(C(=O)NCc2nnc3c4ccccc4c(-c4ccccc4)nn23)c1	-2
COc1ccc(/C=C/C(=O)NC(CCSC)C(=O)O)cc1 (configuration not stated)	7
COC(=O)CNC(=O)C1(C)C=CCN1C(=O)c1ccccc1 (configuration not stated)	5
S=C(Nc1cccc(Cl)c1)N1CCN(Cc2ccccc2)CC1	-3
CC(=O)c1sc(NC(=O)COc2ccc(Cl)cc2Cl)nc1C	290*
Clc1ccccc1N=C1NN=C(c2cccs2)CS1	-7
COc1ccc(CN2CCN(Cc3csc(C(C)=O)c3)CC2CCO)c(C)c1C (configuration not stated)	5
SMILES	Insulin prom act
O=C(Cn1c(=O)oc2ccccc21)c1ccccc1	-73
CCCn1nnc(NC(=O)c2ccc(OCC)c(Cl)c2)n1	623*
CCN1CCN(C2=CC3=CC(=C(C#N)C#N)CCC3CC2)CC1 (configuration not stated)	614*[fluoresces]
COc1ccc2[nH]c(=O)c(CN(C(=O)c3cccnc3)c3ccccc3OC)cc2c1	8
CCOc1ccc(NC(=O)CCNS(=O)(=O)c2ccc3c(c2)c(=O)n(C)c(=O)n3C)cc1	-9
N#C/C(=C\c1ccc([N+](=O)[O-])o1)C(=O)Nc1ccc(F)cc1	400*
O=C(O)CC(c1ccccc1)c1ccccc1	0
C=CCn1c(SCC(=O)Nc2cc(C)on2)nc2sc(CC)cc2c1=O	-9
Cc1ccc(-n2nc(C(=O)NCc3ccc(C)o3)c3c4ccccc4n(C)c3c2=O)cc1	8
COc1ccc(C(=O)/C=C/c2ccc(OC(=O)c3cc(OC)c(OC)c(OC)c3)cc2)cc1	8
C/C(CS(=O)(=O)c1ccccc1)=N\O	229*
CCOC(=O)C(=O)/C(=C\N(C)C)c1onc(-c2c(F)cccc2Cl)c1C(=O)OC	3
Cc1c(NC(=O)COC(=O)COc2ccc(Nc3ccccc3)cc2)c(=O)n(-c2ccccc2)n1C	133
Cc1cccc(C)c1NC(=O)COc1ccc2c(C)c(Cc3ccccc3)c(=O)oc2c1	-6
CCC(=O)N1C(=O)C2(Nc3ccccc3N2)c2ccccc21	8
CCOC(=O)COn1c(=O)c(-c2ccc(OC)c(OC)c2)[n+]([O-])c2ccccc21	0
Cc1cnc(NC(=O)CSC(=S)N2CCOCC2)s1	-3
CC(C)NC(=O)Cn1c(SCC(=O)c2ccc(F)cc2)nc2ccccc21	224
N#C/C(=C/c1ccc(-c2ccc(S(N)(=O)=O)cc2)o1)c1nc2ccccc2s1	257*
Cc1nc2nc(COc3ccccc3)nn2c(C)c1Cl	456*
Cc1nc2ccccn2c1C(=O)NNS(=O)(=O)c1ccc(C(C)(C)C)cc1	5
Cc1ccccc1C(=O)Nc1ccnc(-c2ccncc2)n1	0
COc1ccc(Cl)cc1NC(=O)c1cccc(NC(=O)CCC(=O)O)c1	0
CCOCCc1nnc(NC(=O)Cc2ccccc2)s1	0
CCc1nnc(NS(=O)(=O)c2ccc(NC(=O)/C=C/c3ccc(OC)cc3OC)cc2)s1	3
SMILES	Insulin prom act
CC1CC(C)CN(CCOc2ccccc2-c2ccccc2)C1 (configuration not stated)	464*
COc1ccccc1Oc1coc2c(CN3CCN(C)CC3)c(O)ccc2c1=O	8
CCOC(=O)Cn1nc(-c2ccccc2)c2cnc3ccc(CC)cc3c21	0
COc1ccc(NS(=O)(=O)c2cccc(N/C(=N\S(=O)(=O)c3ccccc3)c3ccc(F)cc3)c2)cc1	9
CCOc1ccccc1Nc1nc(N)nc(CN2CCCCC2C)n1 (configuration not stated)	8
O=C(c1ccc2c(c1)OCCO2)N1CCN(c2ccc([N+](=O)[O-])cc2)CC1	7
Cn1c(=O)n(CC(=O)OCc2ccccc2)c(=O)c2c1nc1n2CCCN1C1CCCCC1	0
Cc1ccc(-c2nnc3c(C(F)(F)F)nc4ccccc4n23)cc1	4
Cc1ccc(NC(=O)CSc2nnc(-c3cccnc3)s2)cc1	9
CC1=NN(c2cccc(C(=O)O)c2)C(=O)/C1=C\C=C\c1ccco1	456*
S=C(Nc1ccccc1)N1CCCCCCC1	7
COc1ccc(OC)c(CNC(=O)C2CCN(S(C)(=O)=O)CC2)c1	146
Cc1nc(NC(=O)COc2ccccc2)sc1C(=O)Nc1ccccc1	4
Cc1ccc2nc(-c3ccccc3)nc(SC(C)C(=O)NCc3cccs3)c2c1 (configuration not stated)	-7
O=S(=O)(c1ccc(Cl)c(NC(=S)Nc2cccc(O)c2)c1)N1CCOCC1	0
COc1ccc(CCNC(=O)C2CCC(=O)N2CCc2ccccc2)cc1OC (configuration not stated)	-4
CCCC(C(=O)NCc1ccco1)N(C(=O)CNS(=O)(=O)c1ccccc1)c1ccc(OC)cc1 (configuration not stated)	122
CCCCC(CC(O)COCCC)C(=O)NN (configuration not stated)	-8
CC(=NCCCNC1CCCCC1)C1=C(O)CC(C)(C)CC1=O	89*
CC1CC(C)CN(C(=O)Cn2c(SCC(=O)N3CCc4ccccc4C3)nc3ccccc32)C1 (configuration not stated)	107
COC(=O)COc1ccc(-c2ccc(F)cc2)cc1C=O	450*
N#CC1=C(N)C2=C(N3CCCCC3)CCCC2C1(C#N)C#N (configuration not stated)	-6
CCOC(=O)Cc1csc(NC(=O)CSc2nc(N)c3c(C)c(C)sc3n2)n1	-100
O=C(C1CCCO1)N1CCN(S(=O)(=O)c2cccc3nsnc23)CC1 (configuration not stated)	-4
Cc1cc(C)cc(OCC(=O)Nc2nonc2NC(=O)COc2cc(C)cc(C)c2)c1	-6
CCOC(=O)c1cc2sc(C)cc2n1CC(=O)N(CC)CC	8
Cn1nc(Oc2nc(N3CCOCC3)nc(N3CCOCC3)n2)ccc1=O	-9

Source: PubChem
